Measurements as given in ChEMBL document CHEMBL1921722, “In vitro and in vivo evaluation of select kahalalide F analogs with antitumor and antifungal activities” (Bioorg Med Chem, 2011).
The source made the active and inactive calls.

Assays:
CCRF-CEM [1] = assay: Cytotoxicity against human CCRF-CEM cells assessed as cell growth at 800 nM by sulforhodamine B assay relative to control; assay type: functional; conditions: read-out: Activity
OVCAR-5 [2] = assay: Cytotoxicity against human OVCAR5 cells assessed as cell growth at 800 nM by sulforhodamine B assay relative to control; assay type: functional; conditions: read-out: Activity
NCI-H522 [3] = assay: Antitumor activity against human NCI-H522 cells xenografted in mouse assessed as tumor cell killing at 2.35 mg/kg, ip qd for 4 days by MTT assay; assay type: functional, organism-based; design: dose 2.35 mg/kg
M14 = assay: Cytotoxicity against human M14 cells assessed as cell growth at 800 nM by sulforhodamine B assay relative to control; assay type: functional; conditions: read-out: Activity
SR = assay: Cytotoxicity against human SR cells assessed as cell growth at 80 uM by sulforhodamine B assay relative to control; assay type: functional; conditions: read-out: Activity
ACHN [4] = assay: Cytotoxicity against human ACHN cells assessed as cell growth at 8 uM by sulforhodamine B assay relative to control; assay type: functional; conditions: read-out: Activity
In short: (§1)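 Run at NCI in the DTP 60-cell-line human tumor panel by standard procedure. Compounds were first screened at a single concentration, then tested at five tenfold-spaced concentrations. GI50 is the concentration reducing treated-cell growth to half that of untreated controls; TGI is the concentration completely halting growth.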

U-251 [5] = assay: Antitumor activity against human U251 cells xenografted in mouse assessed as tumor cell killing at 2.35 mg/kg, ip qd for 4 days by MTT assay; assay type: functional, organism-based; design: dose 2.35 mg/kg
SF-268 = assay: Cytotoxicity against human SF268 cells assessed as cell growth at 80 uM by sulforhodamine B assay relative to control; assay type: functional; conditions: read-out: Activity
Hs-578T = assay: Cytotoxicity against human Hs578T cells assessed as cell growth at 800 nM by sulforhodamine B assay relative to control; assay type: functional; conditions: read-out: Activity
CCRF-CEM [6] = assay: Cytotoxicity against human CCRF-CEM cells by sulforhodamine B assay; assay type: functional; in short: as §1
K562 = assay: Cytotoxicity against human K562 cells assessed as cell growth at 800 nM by sulforhodamine B assay relative to control; assay type: functional; conditions: read-out: Activity
CCRF-CEM [7] = assay: Cytotoxicity against human CCRF-CEM cells assessed as cell growth at 8 uM by sulforhodamine B assay relative to control; assay type: functional; conditions: read-out: Activity
U-251 [8] = assay: Cytotoxicity against human U251 cells assessed as cell growth at 8 uM by sulforhodamine B assay relative to control; assay type: functional; conditions: read-out: Activity
NCI-H322M = assay: Cytotoxicity against human NCI-H322M cells assessed as cell growth at 800 nM by sulforhodamine B assay relative to control; assay type: functional; conditions: read-out: Activity
ACHN [9] = assay: Cytotoxicity against human ACHN cells assessed as cell growth at 800 nM by sulforhodamine B assay relative to control; assay type: functional; conditions: read-out: Activity; in short: as §1
NCI-H522 [10] = assay: Cytotoxicity against human NCI-H522 cells by sulforhodamine B assay; assay type: functional; conditions: for TGI: read-out: pTGI (converted)
In short: (§2)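 NCI Developmental Therapeutics Program 60-cell-line human tumor panel screen, run at NCI. A single-concentration pre-screen was followed by a five-concentration dose-response in 10-fold steps. GI50 is the concentration that reduces growth of treated cells to half that of untreated control cells. TGI is the concentration that completely halts growth.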

OVCAR-5 [11] = assay: Cytotoxicity against human OVCAR5 cells by sulforhodamine B assay; assay type: functional; conditions: for TGI: read-out: pTGI (converted); in short: as §2
LOX IMVI = assay: Cytotoxicity against human LOXIMVI cells assessed as cell growth at 80 uM by sulforhodamine B assay relative to control; assay type: functional; conditions: read-out: Activity
UACC-257 = assay: Cytotoxicity against human UACC257 cells assessed as cell growth at 80 uM by sulforhodamine B assay relative to control; assay type: functional; conditions: read-out: Activity
SF-295 [12] = assay: Antitumor activity against human SF295 cells xenografted in mouse assessed as tumor cell killing at 2.35 mg/kg, ip qd for 4 days by MTT assay; assay type: functional, organism-based; design: dose 2.35 mg/kg
MOLT-4 = assay: Cytotoxicity against human MOLT4 cells assessed as cell growth at 80 nM by sulforhodamine B assay relative to control; assay type: functional; conditions: read-out: Activity
CCRF-CEM [13] = assay: Cytotoxicity against human CCRF-CEM cells assessed as cell growth at 80 nM by sulforhodamine B assay relative to control; assay type: functional; conditions: read-out: Activity
NCI-H23 = assay: Cytotoxicity against human NCI-H23 cells assessed as cell growth at 80 nM by sulforhodamine B assay relative to control; assay type: functional; conditions: read-out: Activity
CCRF-CEM [14] = assay: Cytotoxicity against human CCRF-CEM cells assessed as cell growth at 8 nM by sulforhodamine B assay relative to control; assay type: functional; conditions: read-out: Activity
HOP-92 = assay: Cytotoxicity against human HOP92 cells assessed as cell growth at 80 nM by sulforhodamine B assay relative to control; assay type: functional; conditions: read-out: Activity
UACC-62 = assay: Antitumor activity against human UACC62 cells xenografted in mouse assessed as tumor cell killing at 2.35 mg/kg, ip qd for 4 days by MTT assay; assay type: functional, organism-based; design: dose 2.35 mg/kg
Fusarium sp. = assay: Antimicrobial activity against Fusarium sp. by CLSI method; assay type: functional, organism-based
HT-29 = assay: Cytotoxicity against human HT-29 cells by sulforhodamine B assay; assay type: functional
In short: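 Run by the NCI Developmental Therapeutics Program on its 60-line human tumour cell panel using the standard procedure. Compounds went through a single-concentration prescreen first, and those active by NCI criteria went on to a five-concentration growth-inhibition test. GI50 is the concentration that cuts growth of treated cells to half that of untreated control cells.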

CCRF-CEM [15] = assay: Cytotoxicity against human CCRF-CEM cells assessed as cell growth at 80 uM by sulforhodamine B assay relative to control; assay type: functional; conditions: read-out: Activity
OVCAR-5 [16] = assay: Antitumor activity against human OVCAR5 cells xenografted in mouse assessed as tumor cell killing at 3.1 mg/kg, ip qd for 4 days by MTT assay; assay type: functional, organism-based; design: dose 3.1 mg/kg
NCI-H522 [17] = assay: Antitumor activity against human NCI-H522 cells xenografted in mouse assessed as tumor cell killing at 3.1 mg/kg, ip qd for 4 days by MTT assay; assay type: functional, organism-based; design: dose 3.1 mg/kg
CAKI-1 [18] = assay: Cytotoxicity against human Caki1 cells assessed as cell growth at 80 nM by sulforhodamine B assay relative to control; assay type: functional; conditions: read-out: Activity
MDA-MB-435 = assay: Antitumor activity against human MDA-MB-435 cells xenografted in mouse assessed as tumor cell killing at 3.1 mg/kg, ip qd for 4 days by MTT assay; assay type: functional, organism-based; design: dose 3.1 mg/kg
CAKI-1 [19] = assay: Cytotoxicity against human Caki1 cells by sulforhodamine B assay; assay type: functional; in short: as §1
CAKI-1 [20] = assay: Cytotoxicity against human Caki1 cells assessed as cell growth at 8 uM by sulforhodamine B assay relative to control; assay type: functional; conditions: read-out: Activity
CAKI-1 [21] = assay: Cytotoxicity against human Caki1 cells assessed as cell growth at 800 nM by sulforhodamine B assay relative to control; assay type: functional; conditions: read-out: Activity
SF-295 [22] = assay: Antitumor activity against human SF295 cells xenografted in mouse assessed as tumor cell killing at 3.1 mg/kg, ip qd for 4 days by MTT assay; assay type: functional, organism-based; design: dose 3.1 mg/kg
CAKI-1 [23] = assay: Cytotoxicity against human Caki1 cells assessed as cell growth at 8 nM by sulforhodamine B assay relative to control; assay type: functional; conditions: read-out: Activity
CAKI-1 [24] = assay: Cytotoxicity against human Caki1 cells assessed as cell growth at 80 uM by sulforhodamine B assay relative to control; assay type: functional; conditions: read-out: Activity
U-251 [25] = assay: Antitumor activity against human U251 cells xenografted in mouse assessed as tumor cell killing at 3.1 mg/kg, ip qd for 4 days by MTT assay; assay type: functional, organism-based; design: dose 3.1 mg/kg
[26] = read-out: pLC50 (the source's name) (converted)

| SMILES | growth at 0.8 µM (OVCAR-5 [2]) | growth at 0.8 µM (M14) | growth at 8 µM (ACHN [4]) | growth at 0.8 µM (Hs-578T) | growth at 0.8 µM (K562) | growth at 8 µM (U-251 [8]) | growth at 0.8 µM (NCI-H322M) | growth at 0.8 µM (ACHN [9]) | GI50 (NCI-H522 [10]) | LC50 (NCI-H522 [10]) | TGI (NCI-H522 [10]) | GI50 (OVCAR-5 [11]) | TGI (OVCAR-5 [11]) | growth at 80 µM (LOX IMVI) | growth at 80 µM (UACC-257) | growth at 0.08 µM (MOLT-4) | growth at 0.08 µM (NCI-H23) | growth at 0.08 µM (HOP-92) | Activity (Fusarium sp.) | GI50 (HT-29; read-out: GI50) | further results |
| --- | --- | --- | --- | --- | --- | --- | --- | --- | --- | --- | --- | --- | --- | --- | --- | --- | --- | --- | --- | --- | --- |
| C/C=C1\NC(=O)[C@H](Cc2ccccc2)NC(=O)[C@@H](C(C)C)NC(=O)[C@@H]([C@@H](C)CC)NC(=O)[C@H](NC(=O)[C@H](NC(=O)[C@H](CCCNCc2ccc(N3CCOCC3)cc2)NC(=O)[C@H]2CCCN2C(=O)[C@H](NC(=O)[C@@H](NC(=O)[C@@H](NC(=O)[C@H](NC(=O)CCCC(C)C)C(C)C)[C@@H](C)O)C(C)C)C(C)C)[C@@H](C)CC)[C@@H](C)OC(=O)[C@H](C(C)C)NC1=O | 64% | 102% | -84% | 36% | 102% | -98% | -76% | 90% | 5010 nM | > 75900 nM | 33100 nM | 933 nM | 2190 nM | -59% | -28% | 95% | 99% | 96% | Active | 224 nM | growth at 0.8 µM (CCRF-CEM [1]): 128%; Activity (NCI-H522 [3]): inactive; growth at 80 µM (SR): -7%; Activity (U-251 [5]): inactive; growth at 80 µM (SF-268): 18%; GI50 (CCRF-CEM [6]): 22900 nM; CC50 (CCRF-CEM [6]; [26]): > 75900 nM; TGI (CCRF-CEM [6]; read-out: pTGI (converted)): 39800 nM; growth at 8 µM (CCRF-CEM [7]): 82%; Activity (SF-295 [12]): inactive; growth at 0.08 µM (CCRF-CEM [13]): 123%; growth at 0.008 µM (CCRF-CEM [14]): 122%; Activity (UACC-62): inactive; GI50 (HT-29; read-out: pGI50 (converted)): 224 nM; growth at 80 µM (CCRF-CEM [15]): -31% |
| C/C=C1\NC(=O)[C@H](Cc2ccccc2)NC(=O)[C@@H](C(C)C)NC(=O)[C@@H]([C@@H](C)CC)NC(=O)[C@H](NC(=O)[C@H](NC(=O)[C@H](CCCNCc2ccc(F)c(C)c2)NC(=O)[C@H]2CCCN2C(=O)[C@H](NC(=O)[C@@H](NC(=O)[C@@H](NC(=O)[C@H](NC(=O)CCCC(C)C)C(C)C)[C@@H](C)O)C(C)C)C(C)C)[C@@H](C)CC)[C@@H](C)OC(=O)[C@H](C(C)C)NC1=O | 55% | 101% | -97% | -5% | 107% | -96% | -90% | 81% | 2570 nM | > 75900 nM | 35500 nM | 813 nM | 1740 nM | -92% | -70% | 97% | 100% | 105% | Active | 164 nM | Activity (OVCAR-5 [16]): inactive; Activity (NCI-H522 [17]): inactive; growth at 0.08 µM (CAKI-1 [18]): 150%; Activity (MDA-MB-435): inactive; GI50 (CAKI-1 [19]): 1450 nM; CC50 (CAKI-1 [19]; [26]): 4790 nM; TGI (CAKI-1 [19]; read-out: pTGI (converted)): 2630 nM; LC50 (OVCAR-5 [11]): 3800 nM; growth at 8 µM (CAKI-1 [20]): -86%; growth at 0.8 µM (CAKI-1 [21]): 103%; Activity (SF-295 [22]): inactive; growth at 0.008 µM (CAKI-1 [23]): 130%; growth at 80 µM (CAKI-1 [24]): -56%; GI50 (HT-29; read-out: pGI50 (converted)): 162 nM; Activity (U-251 [25]): inactive |
